# Results: ChEMBL document CHEMBL3580657, “Design and Evaluation of 3-(Benzylthio)benzamide Derivatives as Potent and Selective SIRT2 Inhibitors” (ACS Med Chem Lett, 2015)
# Activity calls are given as the source filed them. The calls are words filed in the database; no cut-off is given here.
# Key:
# [1] = molecular target: T1, NAD-dependent protein deacetylase sirtuin-2 (Homo sapiens) (UniProt Q8IXJ6); assay: Inhibition of SIRT2 (unknown origin) at 10 uM by Flour-de-Lys fluorescent biochemical assay
# T1 sequence (whole entry): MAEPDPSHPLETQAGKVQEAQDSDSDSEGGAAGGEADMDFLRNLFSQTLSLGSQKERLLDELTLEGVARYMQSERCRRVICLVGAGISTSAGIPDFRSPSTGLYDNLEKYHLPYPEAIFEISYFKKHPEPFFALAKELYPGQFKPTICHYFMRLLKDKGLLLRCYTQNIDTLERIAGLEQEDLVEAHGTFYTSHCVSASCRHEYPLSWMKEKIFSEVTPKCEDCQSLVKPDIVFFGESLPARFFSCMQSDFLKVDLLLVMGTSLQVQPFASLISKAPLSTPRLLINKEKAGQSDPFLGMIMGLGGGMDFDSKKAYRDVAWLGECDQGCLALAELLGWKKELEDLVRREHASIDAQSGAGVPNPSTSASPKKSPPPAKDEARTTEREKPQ
# In short: (§1)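 Biochemical sirtuin deacetylation assays (SIRT1, SIRT2, SIRT3) run as in earlier work. Single 10 μM dose in triplicate. Primary screen was SIRT2, with SIRT1 and SIRT3 as counter-screens. A reference compound was included with each assay.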
# [2] = molecular target: T2, NAD-dependent protein deacetylase sirtuin-2 (Rattus norvegicus) (UniProt Q5RJQ4); assay: Inhibition of SIRT2 in rat PC12 cells expressing inducible HD103Q-EGFP fusion fragment of huntingtin mutant assessed as reduction in number and size of fluorescent polyQ inclusions at 5 uM treated simultaneously with 2.5 uM ecdysone-inducible gene inducer muristerone A for 24 hrs by fluorescence microscopy; format: cell-based; details: PC-12
# T2 sequence (whole entry): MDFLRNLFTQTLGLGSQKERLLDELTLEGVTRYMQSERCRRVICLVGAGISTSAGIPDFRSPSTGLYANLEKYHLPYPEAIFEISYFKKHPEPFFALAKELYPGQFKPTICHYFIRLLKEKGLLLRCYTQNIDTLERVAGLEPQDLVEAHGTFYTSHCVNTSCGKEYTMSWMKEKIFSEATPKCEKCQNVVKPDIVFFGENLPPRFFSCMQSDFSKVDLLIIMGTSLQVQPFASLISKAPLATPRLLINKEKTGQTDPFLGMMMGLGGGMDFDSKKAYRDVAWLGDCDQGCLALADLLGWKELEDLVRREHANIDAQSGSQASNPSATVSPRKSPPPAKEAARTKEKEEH
# In short: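 PC12 cells carrying inducible HD103Q-EGFP huntingtin fragment were induced with 2.5 μM muristerone A for 24 h, simultaneous with compound at 25, 10 or 5 μM. PolyQ aggregation was scored by epifluorescence microscopy as number and size of fluorescent inclusions.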
# [3] = molecular target: T3, NAD-dependent protein deacetylase sirtuin-2 (Homo sapiens, UniProt Q8IXJ6); assay: Inhibition of SIRT2 (unknown origin) by Flour-de-Lys fluorescent biochemical assay
# T3 sequence (Q8IXJ6 whole entry): T1 sequence (whole entry)
# [4] = molecular target: T4, NAD-dependent protein deacetylase sirtuin-3, mitochondrial (Homo sapiens) (UniProt Q9NTG7); assay: Inhibition of SIRT3 (unknown origin) at 10 uM by Flour-de-Lys fluorescent biochemical assay; in short: as §1
# T4 sequence (whole entry): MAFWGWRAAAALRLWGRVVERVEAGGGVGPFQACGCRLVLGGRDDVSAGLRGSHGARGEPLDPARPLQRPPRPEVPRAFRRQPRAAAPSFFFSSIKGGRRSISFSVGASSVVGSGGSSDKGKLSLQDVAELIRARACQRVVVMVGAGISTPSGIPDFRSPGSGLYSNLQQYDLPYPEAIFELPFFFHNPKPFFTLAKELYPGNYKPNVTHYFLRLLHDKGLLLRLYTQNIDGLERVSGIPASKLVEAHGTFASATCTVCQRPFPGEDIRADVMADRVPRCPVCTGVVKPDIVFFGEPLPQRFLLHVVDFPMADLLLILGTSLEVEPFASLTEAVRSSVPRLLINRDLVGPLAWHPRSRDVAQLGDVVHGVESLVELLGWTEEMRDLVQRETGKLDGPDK
# [5] = molecular target: T5, NAD-dependent protein deacetylase sirtuin-1 (Homo sapiens) (UniProt Q96EB6); assay: Inhibition of SIRT1 (unknown origin) at 10 uM by Flour-de-Lys fluorescent biochemical assay; in short: as §1
# T5 sequence (whole entry): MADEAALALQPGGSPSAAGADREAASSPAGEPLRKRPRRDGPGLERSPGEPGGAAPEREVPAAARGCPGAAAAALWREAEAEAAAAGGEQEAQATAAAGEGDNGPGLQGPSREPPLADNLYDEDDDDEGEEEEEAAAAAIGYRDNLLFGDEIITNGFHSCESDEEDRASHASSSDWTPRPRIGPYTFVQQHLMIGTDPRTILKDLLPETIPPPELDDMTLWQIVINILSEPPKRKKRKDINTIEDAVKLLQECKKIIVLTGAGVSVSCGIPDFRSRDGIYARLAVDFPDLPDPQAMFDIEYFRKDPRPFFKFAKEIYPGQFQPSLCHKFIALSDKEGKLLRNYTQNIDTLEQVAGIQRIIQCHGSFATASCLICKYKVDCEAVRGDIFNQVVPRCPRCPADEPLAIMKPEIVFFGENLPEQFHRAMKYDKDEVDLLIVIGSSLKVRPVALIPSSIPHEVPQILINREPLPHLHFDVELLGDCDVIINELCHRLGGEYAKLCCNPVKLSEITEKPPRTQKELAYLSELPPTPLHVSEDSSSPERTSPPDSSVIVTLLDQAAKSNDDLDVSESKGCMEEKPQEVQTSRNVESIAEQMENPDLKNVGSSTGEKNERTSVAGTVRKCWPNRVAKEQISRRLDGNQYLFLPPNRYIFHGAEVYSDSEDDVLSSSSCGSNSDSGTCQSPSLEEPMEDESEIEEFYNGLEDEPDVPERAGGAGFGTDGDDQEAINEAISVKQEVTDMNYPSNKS
# [6] = molecular target: T2, NAD-dependent protein deacetylase sirtuin-2 (Rattus norvegicus); assay: Inhibition of SIRT2 in rat ST14A cells assessed as increase in alpha-tubulin K40 acetylation at 25 uM incubated for 6 hrs by SDS-PAGE and Western blotting method; format: cell-based
# In short: (§2)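 Cells were treated with compound for 6 h across 0.5–50 μM. Extracts were resolved by SDS-PAGE and immunoblotted with an antibody to acetyl-K40 α-tubulin, with GAPDH as loading control. In ST14A, signal was normalized to GAPDH and quantified from blots.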
# [7] = Toxicity in rat PC12 cells expressing inducible HD103Q-EGFP fusion fragment of huntingtin mutant assessed as effect on cell density at 5 uM by phase contrast microscopy; format: cell-based; details: pc-12, 5 µM
# [8] = molecular target: T2, NAD-dependent protein deacetylase sirtuin-2 (Rattus norvegicus); assay: Inhibition of SIRT2 in rat ST14A cells assessed as increase in alpha-tubulin K40 acetylation at 0.5 to 50 uM incubated for 6 hrs by SDS-PAGE and Western blotting method; format: cell-based; in short: as §2
inhibition [1],IC50 ([3]; read-out: IC50),inhibition [4],inhibition [5],SMILES,other results
18%,–,–,–,CS(=O)(=O)c1ccc(NC(=O)c2cccc([S+]([O-])Cc3ccc(Cl)cc3)c2)cc1 (stereo not drawn),–
60%,8.4 µM,8%,10%,C[S+]([O-])c1ccc(NC(=O)c2cccc(SCc3ccc(Cl)cc3)c2)cc1 (stereo not drawn),inhibition [8]: Dose-dependent effect
2%,–,–,–,O=C(Nc1ccc(Cl)cn1)c1cccc(S(=O)(=O)Cc2ccc(Cl)cc2)c1,–
21%,–,–,–,COc1ccc(C[S+]([O-])c2cccc(C(=O)Nc3ccc(C#N)cc3)c2)cc1 (stereo not drawn),–
40%,4.7 µM,0%,0%,N#Cc1ccc(NC(=O)c2cccc(S(=O)(=O)Cc3ccc(Cl)cc3)c2)cc1,–
47%,7.1 µM,11%,12%,N#Cc1ccc(NC(=O)c2cccc([S+]([O-])Cc3ccc(Cl)cc3)c2)cc1 (stereo not drawn),–
23%,–,–,–,CC(=O)c1ccc(NC(=O)c2cccc(S(=O)(=O)Cc3ccc(Cl)cc3)c2)cc1,–
17%,–,–,–,CS(=O)(=O)c1ccc(NC(=O)c2cccc(S(=O)(=O)Cc3ccc(Cl)cc3)c2)cc1,–
50%,6.7 µM,0%,3%,COc1ccc(CS(=O)(=O)c2cccc(C(=O)Nc3ccc(C#N)cc3)c2)cc1,–

# The remaining lines, values behind:
SMILES,inhibition [1],IC50 ([3]; read-out: IC50),inhibition [4],inhibition [5],other results
CSc1ccc(CSc2cccc(C(=O)Nc3ccc(C#N)cc3)c2)cc1,83%,2.4 µM,0%,3%,inhibition [2]: Active; inhibition [6]: Active; Activity [7]: Non-toxic
O=C(Nc1ccc(Br)cc1)c1cccc(S(=O)(=O)Cc2ccc(Cl)cc2)c1,0%,–,–,–,–
O=C(Nc1ccc(Cl)nn1)c1cccc(S(=O)(=O)Cc2ccc(Cl)cc2)c1,0%,–,–,–,–
N#Cc1ccc(NC(=O)c2cccc(SCc3ccc(Cl)cc3)c2)cc1,81%,2.9 µM,0%,8%,–
N#Cc1ccc(NC(=O)c2cccc(S(=O)(=O)Nc3ccc(Cl)cn3)c2)cc1,–,–,–,–,IC50 [3]: Not Active
C[S+]([O-])c1ccc(NC(=O)c2cccc([S+]([O-])Cc3ccc(Cl)cc3)c2)cc1 (stereo not drawn),24%,–,–,–,–
O=C(Nc1ccc(Cl)cc1)c1cccc(S(=O)(=O)Cc2ccc(Cl)cc2)c1,0%,–,–,–,–
